Data reported in publication PMC4944842 (Molecular cancer therapeutics, 2010).

Experiments:
[1] = test system: U87MG human glioblastoma cells; assay: 96-hour SRB antiproliferative assay; assay type: cell-based; conditions: U-87 MG, read-out: GI50 for growth inhibition (mean±SD)
How it was run: (§1)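 Cells attached for 36 h before treatment so they were in exponential growth. Test compound came from a 10 mM DMSO stock. Growth was measured by sulforhodamine B staining after 96 h of exposure. GI50 was derived by a previously published method and reported as mean ± SD of 3–5 independent experiments.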

[2] = test system: panel of kinases representative of the human protein kinome; assay: Kinase profiling at 10 µmol/L against panel of kinases; assay type: biochemical; conditions: ATP at Km
How it was run: (§2)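 Millipore profiling covered 50 human kinases. Test compound was tested at 10 µmol/L, with ATP at the Km of each enzyme. Readout was % kinase activity remaining.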

[3] = test system: U87MG human glioblastoma cells; assay: Immunoblotting of AKT biomarkers and cell cycle proteins; assay type: cell-based
How it was run: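 U87MG cells were exposed for 1 h to increasing test-compound concentrations, or to one fixed concentration sampled at intervals up to 48 h. Controls were DMSO and LY294002 (30 µM, 1 h). Phospho and total AKT, GSK3β, PRAS40, FOXO1/3a, S6RP, cyclin D1, p21 and p27 were immunoblotted (10% Tris-glycine gels, PVDF, overnight 4 °C primaries, ECL). GAPDH served as loading control.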

PKA = PKA (Homo sapiens, UniProt P17612); assay: Kinase enzyme assay; assay type: biochemical; conditions: read-out: activity remaining
[4] = Pharmacokinetics after single dose of 25 mg/kg; assay type: in vivo, mice
How it was run: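 Mice bearing HCT116 xenografts received a single 25 mg/kg dose i.v., i.p. or p.o. Plasma and tumor were sampled over time, 3–5 mice per time point. Drug was extracted with methanol and quantified by LC-MS on a Synergi-Polar RP column (0.1% formic acid/methanol gradient, 0.6 ml/min, 12 min). Data are mean ± SE.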

[5] = test system: HER2-positive, PIK3CA-mutant BT474 human breast cancer xenografts; assay: Antitumor activity in human tumor xenograft; assay type: in vivo, mice; conditions: 40 mg/kg bid × 5 of 7 days
How it was run: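 BT474 cells (5 × 10⁶) in medium mixed 1:1 with matrigel were implanted into mammary fat pads of female mice. Estradiol pellets (0.025 mg, 90-day release) had been placed s.c. 3 days earlier. Mice were randomized at ~100 mm³ mean tumor volume. Dosing was 40 mg/kg i.p. twice daily for 5 days versus vehicle (10% DMSO, 5% Tween 20, 85% saline). Tumors (calipers) and body weight were measured thrice weekly.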

[6] = test system: PTEN-null U87MG human glioblastoma xenografts; assay: Antitumor activity in human tumor xenograft; assay type: in vivo, mice; conditions: 25 mg/kg i.p. × 5 of 7 days
How it was run: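 U87MG cells (2 × 10⁶) were injected s.c. into the right flank of 6–8-week-old female […] mice. Mice were randomized at ~100 mm³ mean tumor volume and given test compound i.p. or vehicle (10% DMSO, 5% Tween 20, 85% saline). Body weight and caliper tumor diameters were recorded three times weekly. Volume = 4/3π[(d1+d2)/4]³; tumors were excised and weighed at study end.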

[7] = test system: PC3 human prostate cancer cells; assay: 96-hour SRB antiproliferative assay; assay type: cell-based; conditions: read-out: GI50 for growth inhibition (mean±SD)
How it was run: as §1

[8] = test system: PTEN-null U87MG human glioblastoma cells; assay: Flow cytometry cell cycle analysis; assay type: cell-based
CHK2 = CHK2 (Homo sapiens, UniProt O96017); assay: Kinase profiling at 10 µmol/L; assay type: biochemical; conditions: read-out: activity remaining
How it was run: as §2

[9] = test system: U87MG human glioblastoma xenografts; assay: Pharmacodynamic AKT biomarker immunoblotting in tumor xenografts; assay type: in vivo, mice; conditions: 50 mg/kg i.p. × 4 days
How it was run: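 Mice bearing s.c. U87MG xenografts received 50 mg/kg i.p. daily for 4 days. Tumors were harvested 2 and 6 h after the last dose; protein was measured by Bradford and tumors were immunoblotted. Each phosphoprotein/total protein ratio was normalized to GAPDH and expressed relative to vehicle controls (=1.0). Data are mean ± SE of 3–5 determinations.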

p70S6K = p70S6K (Homo sapiens, UniProt P23443); assay: Kinase enzyme assay; assay type: biochemical; conditions: read-out: activity remaining
How it was run: as §2

[10] = test system: PC3 and LNCaP prostate cancer cell lines, HCT116 colorectal cancer cells and MCF7 human breast cancer cells; assay type: cell-based; conditions: one hour exposure, 3 or 10 µM
How it was run: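 PC3, LNCaP, HCT116 and MCF7 cells were exposed for 1 h to 3 or 10 µM test compound. Controls were DMSO and LY294002 (30 µM, 1 h). Lysates were run on 10% Tris-glycine gels, transferred to PVDF and blocked in 5% milk/Tris-NaCl-Tween. Primary antibodies were applied overnight at 4 °C, then HRP secondaries for 1 h, with ECL detection. GAPDH served as loading control.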

Rock-II = Rock-II (Homo sapiens, UniProt O75116); assay: Kinase profiling at 10 µmol/L; assay type: biochemical; conditions: read-out: activity remaining
How it was run: as §2

[11] = test system: LNCaP human prostate cancer cells; assay: 96-hour SRB antiproliferative assay; assay type: cell-based; conditions: read-out: GI50 for growth inhibition (mean±SD)
How it was run: as §1

Sequence of p70S6K (P23443 whole entry): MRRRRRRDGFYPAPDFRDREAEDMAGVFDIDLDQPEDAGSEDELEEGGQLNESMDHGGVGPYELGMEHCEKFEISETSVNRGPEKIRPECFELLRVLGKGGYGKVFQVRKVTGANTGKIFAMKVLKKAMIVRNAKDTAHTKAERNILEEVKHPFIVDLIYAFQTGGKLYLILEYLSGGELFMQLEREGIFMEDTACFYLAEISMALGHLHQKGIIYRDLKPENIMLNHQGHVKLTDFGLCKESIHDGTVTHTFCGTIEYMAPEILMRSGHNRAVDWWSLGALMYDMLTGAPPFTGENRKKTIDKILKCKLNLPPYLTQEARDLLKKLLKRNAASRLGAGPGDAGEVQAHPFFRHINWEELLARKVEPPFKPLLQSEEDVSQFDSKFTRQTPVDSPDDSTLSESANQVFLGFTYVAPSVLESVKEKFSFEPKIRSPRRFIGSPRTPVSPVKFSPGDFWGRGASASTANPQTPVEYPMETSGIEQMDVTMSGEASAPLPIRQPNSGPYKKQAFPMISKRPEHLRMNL
Sequence of CHK2 (O96017 whole entry): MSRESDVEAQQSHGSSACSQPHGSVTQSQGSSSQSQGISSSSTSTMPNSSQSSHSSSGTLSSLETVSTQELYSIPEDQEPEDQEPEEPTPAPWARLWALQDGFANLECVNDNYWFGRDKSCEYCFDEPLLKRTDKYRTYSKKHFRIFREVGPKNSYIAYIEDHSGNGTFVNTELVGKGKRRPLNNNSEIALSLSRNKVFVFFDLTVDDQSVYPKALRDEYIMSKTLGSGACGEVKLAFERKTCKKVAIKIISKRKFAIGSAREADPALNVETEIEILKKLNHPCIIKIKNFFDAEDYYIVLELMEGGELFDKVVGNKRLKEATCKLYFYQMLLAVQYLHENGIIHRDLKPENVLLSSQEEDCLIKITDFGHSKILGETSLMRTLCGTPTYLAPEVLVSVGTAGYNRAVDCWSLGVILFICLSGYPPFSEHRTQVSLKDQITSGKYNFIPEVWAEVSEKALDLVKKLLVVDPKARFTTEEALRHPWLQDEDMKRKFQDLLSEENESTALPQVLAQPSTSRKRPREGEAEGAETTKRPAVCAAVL
Sequence of Rock-II (O75116 whole entry): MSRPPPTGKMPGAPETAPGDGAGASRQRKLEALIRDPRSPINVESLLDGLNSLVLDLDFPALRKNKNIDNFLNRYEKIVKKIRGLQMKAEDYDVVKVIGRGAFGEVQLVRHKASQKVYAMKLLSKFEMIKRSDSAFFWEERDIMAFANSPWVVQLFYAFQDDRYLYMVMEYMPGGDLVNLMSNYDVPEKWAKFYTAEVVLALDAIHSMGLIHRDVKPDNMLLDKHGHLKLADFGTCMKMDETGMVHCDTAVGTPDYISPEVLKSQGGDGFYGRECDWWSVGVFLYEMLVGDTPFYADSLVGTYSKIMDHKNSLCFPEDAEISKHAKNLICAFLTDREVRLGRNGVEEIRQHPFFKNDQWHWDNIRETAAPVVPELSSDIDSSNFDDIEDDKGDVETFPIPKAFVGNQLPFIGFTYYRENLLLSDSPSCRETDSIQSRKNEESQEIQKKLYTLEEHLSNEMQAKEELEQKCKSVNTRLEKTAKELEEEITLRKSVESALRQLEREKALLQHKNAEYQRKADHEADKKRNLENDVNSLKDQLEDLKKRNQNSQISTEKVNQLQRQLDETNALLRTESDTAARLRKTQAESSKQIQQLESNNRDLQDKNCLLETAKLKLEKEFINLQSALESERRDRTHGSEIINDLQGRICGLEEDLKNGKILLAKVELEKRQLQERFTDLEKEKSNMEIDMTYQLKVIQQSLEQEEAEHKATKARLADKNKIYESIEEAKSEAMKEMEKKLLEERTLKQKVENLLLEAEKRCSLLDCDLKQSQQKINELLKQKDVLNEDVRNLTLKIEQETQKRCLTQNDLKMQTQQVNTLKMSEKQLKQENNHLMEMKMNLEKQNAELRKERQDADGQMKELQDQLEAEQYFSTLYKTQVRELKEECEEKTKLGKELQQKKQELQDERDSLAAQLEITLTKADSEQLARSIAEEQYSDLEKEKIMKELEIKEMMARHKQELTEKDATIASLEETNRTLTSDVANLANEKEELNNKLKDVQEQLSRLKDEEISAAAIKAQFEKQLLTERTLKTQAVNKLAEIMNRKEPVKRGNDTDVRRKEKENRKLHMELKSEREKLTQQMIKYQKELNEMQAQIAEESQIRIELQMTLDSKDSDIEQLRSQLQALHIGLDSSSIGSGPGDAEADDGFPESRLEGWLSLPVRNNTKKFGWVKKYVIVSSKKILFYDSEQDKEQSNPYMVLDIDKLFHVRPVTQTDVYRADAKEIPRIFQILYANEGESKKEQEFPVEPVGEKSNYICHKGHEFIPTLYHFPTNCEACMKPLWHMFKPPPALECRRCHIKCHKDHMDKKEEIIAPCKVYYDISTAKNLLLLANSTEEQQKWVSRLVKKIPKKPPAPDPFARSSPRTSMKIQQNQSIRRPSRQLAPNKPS

## NC1(Cc2ccc(Cl)cc2)CCN(c2ncnc3[nH]ccc23)CC1 [CCT128930, 4-(4-chlorobenzyl)-1-(7H-pyrrolo[2,3-d]pyrimidin-4-yl)piperidin-4-amine]
[1]
  GI50: 6.3 µM
[2]
  cross-reactivity with 47 other kinases: minimal cross-reactivity
[3]; 18.9 μM
  cyclin D1 over time: decreased after 8 hours
[3]; 18.9 μM (3× GI50), after 30 minutes, sustained for 48 hours
  pSer473 AKT over time: increase in phosphorylation
[3]; 18.9 μM, after one hour exposure
  pThr32 FOXO3a phosphorylation: marked decrease
[3]; 18.9 μM, decrease at 30 minutes
  pSer235/236 S6RP signal over time: complete loss after 2 hours
[3]; 18.9 μM, decreased from 4 hours
  pSer240/244 S6RP signal over time: abolished after 8 hours
[3]; 18.9 μM, from 30 minutes, sustained at least 24 hours, recovery at 48 hours
  pSer9 GSK3β phosphorylation over time: rapid and profound loss
[3]; 18.9 μM, from 30 minutes, sustained throughout 48 hours
  pThr246 PRAS40 over time: marked loss in phosphorylation
[3]; 18.9 μM, from 2 hours
  CDK inhibitor p27 over time: induction
[3]; 1 hour
  exposure sufficient to markedly inhibit phosphorylation of GSK3β, S6RP, FOXO1 and PRAS40: 5 to 10 µM
[3]; 1 h treatment
  concentration decreasing cyclin D1 expression: ≥ 40 µM
  concentration inhibiting direct substrates of AKT (Ser9 GSK3β, pThr246 PRAS40 and pT24 FOXO1/p32 FOXO3a): ≥ 5 μM
  concentration inhibiting downstream target pSer235/236 S6RP: ≥ 10 μM
[3]; 1 h treatment, increasing concentrations
  effect on pSer240/244 S6RP: minimal effects
[3]; 1 h treatment, decrease at higher concentrations
  concentration up to which AKT phosphorylation at serine 473 is induced: up to 20 μM
[3]; after CCT128930 treatment (Supplementary Figure 2)
  apoptosis as measured by PARP cleavage: increase
PKA
  remaining activity at 10 µM: < 25%
[4]; 25 mg/kg i.p., HCT116 human colon tumor xenograft
  peak tumor concentration: 8 µM
[4]; 25 mg/kg i.p., HCT116 tumor xenograft
  AUC0-∞ tumor: 25.8 µMh
[4]; 25 mg/kg i.p., after 24 hours (data not shown)
  administered dose recovered unaltered in urine: 0.23%
[4]; 25 mg/kg i.p., mice
  AUC0-∞ plasma: 1.3 µMh
[4]; 25 mg/kg i.v., mice
  AUC0-∞ plasma: 4.6 µMh
  peak concentration in plasma: 6.4 µM
[4]; 25 mg/kg p.o., mice
  peak plasma concentration: 0.43 µM
[5]
  antitumor effect: complete growth arrest
[5]; day 15 of treatment
  body weight nadir, % of the initial body weight: 94.8%
[6]
  weight loss: no weight loss
[7]
  GI50: 1.9 µM
[8]; 1 × GI50, 24 hours, DMSO control 16.7%
  G2/M cells: 18.9%
[8]; 1 × GI50, 24 hours, DMSO control 32.3%
  S phase cells: 13.2%
[8]; 1 × GI50, 24 hours, DMSO control 46.4%
  G0/G1 phase cells: 63.2%
[8]; 3 × GI50 (18.9µM), 24 hours, DMSO control 17.8%
  G2/M phase cells: 30.5%
[8]; 3 × GI50 (18.9µM), 24 hours, DMSO control 36.6%
  S phase cells: 2.0%
[8]; 3 × GI50 (18.9µM), 24 hours, DMSO control 43.6%
  G0/G1 phase cells: 64.8%
CHK2
  remaining activity at 10 µM: < 25%
[9]; 2 and 6 hours (P<0.001 and P<0.01)
  phosphorylation of Ser9 GSK3β: significant decreases
[9]; 2 and 6 hours (P<0.05 and P<0.01)
  phosphorylation of Ser235/236 S6RP: significant decreases
[9]; 2 and 6 hours (P<0.05 and P<0.05)
  phosphorylation of Thr246 PRAS40: significant decreases
[9]; 2 and 6 hours after last dose (P<0.001 and P<0.01)
  Ser473 phosphorylation on AKT: significant increase
p70S6K
  remaining activity at 10 µM: < 25%
[10]
  pSer473 AKT: induction
[10]; all four cell lines
  pSer9 GSK3β: Decreased phosphorylation
  pSer240/244 S6RP: decreased
Rock-II
  remaining activity at 10 µM: < 25%
[11]
  GI50: 0.35 µM
